Several values for one entry are separate records, joined by “and”; a condition that tells them apart may be missing. Equal entries are not always repeated.
Key:
Assay type in all cases: functional
Mus musculus [1] = species on record: Mus musculus; experiment: In vitro bone-reabsorbing activity was examined in fetal mouse calvaria prelabeled with 45 Ca at 120 nM concentration, Ca release
Summary of the method: (§1)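 Paired half fetal mouse calvaria, split along the midsagittal suture, were precultured 24 h at 37 °C under 5% CO₂ in air in BGJ medium containing 1 mg/mL bovine serum albumin. Halves were then moved to fresh medium with or without derivative for 6 more days. Bones were digested overnight in HCl, and ⁴⁵Ca in the medium and bone was counted. ⁴⁵Ca release % = medium/(medium+bone)×100, reported as treated/control ratio. Student's t test.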

Mus musculus [2] = species on record: Mus musculus; experiment: In vitro bone-reabsorbing activity was examined in fetal mouse calvaria prelabeled with 45 Ca at 12 nM concentration, Ca release; summary of the method: as §1
Mus musculus [3] = species on record: Mus musculus; experiment: In vitro bone-resorbing activity was examined in fetal mouse calvaria prelabeled with 45Ca at 12 nM concentration; summary of the method: as §1
Mus musculus [4] = species on record: Mus musculus; experiment: In vitro bone-resorbing activity was examined in fetal mouse calvaria prelabeled with 45Ca at 120 nM concentration; summary of the method: as §1
Mus musculus [5] = species on record: Mus musculus; experiment: In vitro bone-resorbing activity was examined in fetal mouse calvaria prelabeled with 45Ca at 1.2 nM concentration; summary of the method: as §1
Mus musculus [6] = species on record: Mus musculus; experiment: In vitro bone-reabsorbing activity was examined in fetal mouse calvaria prelabeled with 45 Ca at 1.2 nM concentration, Ca release; summary of the method: as §1

Question: Which T/C (Mus musculus [1]) does the source give for `C[C@H](CCCC(C)(C)O)C1CCC2/C(=C/C3OOCC4=C3C[C@@H](O)CC4)CCCC21C` (stereo partly drawn) here?
Answer: The T/C was 2.43.

Question: And the T/C (Mus musculus [2])?
Answer: The T/C was 1.61.

Question: Which T/C (Mus musculus [3]) does the source give for `C[C@H](CCCC(C)(C)O)C1CCC2/C(=C/c3occ4c3CC(O)CC4)CCCC21C` (stereo partly drawn) here?
Answer: The T/C was 1.63.

Question: And the T/C (Mus musculus [4])?
Answer: The T/C was 2.64.

Question: And the T/C (Mus musculus [5])?
Answer: Its T/C is 1.05 and 0.98.

Question: How did the T/C (Mus musculus [1]) turn out when `C=C1CC[C@H](O)C/C1=C/C=C1\CCC[C@]2(C)[C@@H]([C@H](C)CCCC(C)(C)O)CC[C@@H]12` [CALCIFEDIOL ANHYDROUS] was run?
Answer: Its T/C is 1.74.

Question: What about the T/C (Mus musculus [2]) of the same molecule?
Answer: The T/C was 1.33.

Question: What about the T/C (Mus musculus [6]) of the same molecule?
Answer: The T/C was 1.
